Published values collected from several papers.
Protocols differ between the studies behind these lines. pEC50, pIC50: −log10 of the molar value.
Read-out: cell growth or viability

| SMILES | cell line | assay | conditions | measurement | value |
| --- | --- | --- | --- | --- | --- |
| COc1ccc(NC(=O)c2c(Nc3ccccc3)sc(C(=O)NN=Cc3ccccc3)c2NC(C)=O)cc1 | HepG2 | SRB | 100 µM, 48 h | viability | 60.2% |
| CCOC(=O)c1ccc(-n2c(C)cc(/C=C/c3ccc(OC)cc3)c(C#N)c2=O)cc1 | HepG2 | MTT | 50 µM, 24 h | viability | 58.1% |
| C=CC(=O)N1CCC[C@@H](n2nc(-c3ccc(Oc4ccccc4)cc3)c3c(N)ncnc32)C1 | Ramos | – | 48 h | GI50 | > 10 µM |
| Cc1cc(Nc2ccc(C(=O)N/N=C/c3ccc[nH]3)cc2)c2cccc(O)c2n1 | Huh-7 | MTT | 20 µM | inhibition | 68.3% |
| COc1cc2c(Nc3ccc(Br)cc3F)ncnc2cc1OCC1CCN(C)CC1 | NCI-H292 | ATP luminescence | 72 h | GI50 | 1.14 µM |
| COc1ccc(NC(=O)c2c(Nc3ccccc3)sc(C(=O)NN=Cc3ccc(Cl)cc3)c2NC(C)=O)cc1 | HepG2 | SRB | 10 µM, 48 h | viability | 71.2% |
| CCOC(=O)c1ccc(-n2c(C)cc(/C=C/c3ccc(OCC)cc3)c(C#N)c2=O)cc1 | HepG2 | MTT | 3.125 µM, 24 h | viability | 100% |
| Cc1cc(Nc2ccc(C(=O)N/N=C/c3ccnc(Cl)c3)cc2)c2cccc(O)c2n1 | Huh-7 | MTT | 20 µM | inhibition | 32.9% |
| COc1ccc(NC(=O)c2c(Nc3ccccc3)sc(C#N)c2NC(=O)CNc2ccc(O)cc2)cc1 | HepG2 | SRB | 100 µM, 48 h | viability | 53.9% |
| CCCCCCCCCCCCNC(=O)NCCCC[C@H](NS(C)(=O)=O)C(=O)N[C@H](C)C(=O)N[C@@H](CCCNC(=N)N)C(N)=O | HEK-293T | MTT | 72 h | pEC50 | 4.42 to 4.54 |
| CCOC(=O)c1ccc(NC(=O)C2=C3C(=Nc4ccccc43)NC2=O)cc1 | HepG2 | MTT | 1.56 µM, 24 h | viability | 100% |
| COc1cc(Nc2nccc(-c3cnn4nc(OC)ccc34)n2)cc(C(F)(F)F)c1 | HEC-1B | ATP luminescence | – | pIC50 | < 5.52 |
| Cc1cc(Nc2ccc(C(=O)N/N=C/c3cccc(Oc4ccccc4)c3)cc2)c2cccc(O)c2n1 | Huh-7 | MTT | 20 µM | inhibition | 61% |
| C=CC(=O)Nc1cccc(Nc2nc(Nc3ccc(OCCOC)cc3)ncc2F)c1 | Ramos | – | 48 h | GI50 | 9.2 µM |
| COc1ccc(NC(=O)c2c(Nc3ccccc3)sc(C#N)c2NC(=O)CNc2ccc(C)cc2)cc1 | HepG2 | SRB | 10 nM, 48 h | viability | 88.3% |
| COc1cc(N2CCC(N3CCN(C)CC3)CC2)ccc1Nc1ncc(Cl)c(Nc2ccccc2P(C)(C)=O)n1 | NCI-H292 | ATP luminescence | 72 h | GI50 | 2.76 µM |
| COc1ccc(NC(=O)c2c(Nc3ccccc3)sc(C(=O)NN=Cc3ccc(OC)c(O)c3)c2NC(C)=O)cc1 | HepG2 | SRB | 0.1 µM, 48 h | viability | 63.7% |

| SMILES | cell line | assay | conditions | measurement | value |
| --- | --- | --- | --- | --- | --- |
| CCOC(=O)c1ccc(N2C(N)=C(C#N)C3(C(=O)Nc4ccccc43)C(C#N)=C2O)cc1 (stereo not drawn) | HepG2 | MTT | 1.56 µM, 24 h | viability | 94.2% |
| CCOCCOCCOCCNC(=S)NCCCC[C@H](NS(C)(=O)=O)C(=O)N[C@@H](C)C(=O)N[C@@H](CCCNC(=N)N)C(N)=O | HEK-293T | MTT | 72 h | pEC50 | < 4.00 |
| COc1ccc(NC(=O)c2c(Nc3ccccc3)sc(C#N)c2NC(=O)CNc2ccc([N+](=O)[O-])cc2)cc1 | HepG2 | SRB | 10 nM, 48 h | viability | 86.4% |
| CC(=O)Nc1cccc(-n2c(=O)n(C3CC3)c(=O)c3c(Nc4ccc(I)cc4F)n(C)c(=O)c(C)c32)c1 | HepG2 | resazurin | 0.1 µM, 72 h | viability | 40.7% |
| Cc1cc(Nc2ccc(C(=O)N/N=C/c3cc4ccccc4[nH]3)cc2)c2cccc(O)c2n1 | Huh-7 | MTT | 20 µM | inhibition | 60.2% |
| CC(C)C[C@H](NC(=O)[C@H](Cc1ccccc1)NC(=O)c1cnccn1)B(O)O | HEC-1B | ATP luminescence | – | pIC50 | 8.02 |
| Cc1ccc(/C=N/NC(=O)c2ccc(Nc3cc(C)nc4c(O)cccc34)cc2)cc1 | Huh-7 | MTT | 20 µM | inhibition | 62.5% |
| COc1ccc(NC(=O)c2c(Nc3ccccc3)sc(C#N)c2NC(=O)CNc2ccccc2Cl)cc1 | HepG2 | SRB | 0.1 µM, 48 h | viability | 95.7% |
| CCOC(=O)c1ccc(-n2c(N)c(C#N)c(CC#N)c(C#N)c2=O)cc1 | HepG2 | MTT | 3.125 µM, 24 h | viability | 90.2% |
| CCOC(=O)c1sc(NCc2ncccn2)nc1-c1ccccn1 | Huh-7 | – | – | CC50 | > 40 µM |
| CCOC(=O)c1ccc(-n2c(C)cc(C)c(C#N)c2=O)cc1 | HepG2 | MTT | 50 µM, 24 h | viability | 51.2% |
| CCCCCCCCCCCCNC(=S)NCCCC[C@H](NS(C)(=O)=O)C(=O)N[C@H](C)C(=O)N[C@@H](CCCNC(=N)N)C(=O)N1CCOCC1 | HEK-293T | MTT | 72 h | pEC50 | < 4.00 |
| Cc1cc(Nc2ccc(C(=O)N/N=C/C3CCCCC3)cc2)c2cccc(O)c2n1 | Huh-7 | MTT | 20 µM | inhibition | 41.1% |
| COc1ccc(NC(=O)c2c(Nc3ccccc3)sc(C#N)c2NC(=O)CNc2ccccc2)cc1 | HepG2 | SRB | 1 nM, 48 h | viability | 102% |
| Cc1cc(Nc2ccc(C(=O)N/N=C/c3ccc(C)s3)cc2)c2cccc(O)c2n1 | Huh-7 | MTT | 20 µM | inhibition | 43.3% |
| CCOCc1sc(NCc2ncccn2)nc1-c1ccccn1 | Huh-7 | – | – | CC50 | > 40 µM |
